# The source made the active and inactive calls. Unless noted, no rule for the calls is given here.
# Tests used:
# [1] = molecular target: Pantothenate synthetase (Mycobacterium tuberculosis (strain ATCC 25618 / H37Rv)) (UniProt P9WIL5); assay: Coupled enzyme confirmation of inhibitors against recombinant Mtb PanC (AID 375); conditions: coupled enzyme assay; at 10 µM, stronger effect = higher value;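 as to inhibition: 0% = full reaction with vehicle and 100% = no enzyme background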
# [2] = as above; conditions: coupled enzyme assay; measured here: coupling enzymes IC50 repeat trials unless noted
# [3] = reduced viability of SK-BR-3 breast cancer cells – cell-based, 24 h, human, pilot screen (AID 572;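 active = viability at or below 10% of carrier control in both of two separate runs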;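 also: compound exposure lasted between 18 and 24 h rather than exactly 24 h; 100% = carrier-treated control wells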); conditions: SK-BR-3 viability, CellTiter-Glo luminescence, at 10 µM, stronger effect = lower value
# [4] = HUVEC growth inhibition – cell-based, human, primary screen (AID 575;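 active = viability at or below 30% in both replicate assays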;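 also: 100% = median of untreated cell wells with 0.1% DMSO on each plate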); conditions: HUVEC proliferation, CellTiter-Glo luminescence, 72 h; at 10 µM; stronger effect = lower value
# Summary of the method: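 Timing: 72 h treatment at 37 °C; material: HUVEC primary cells; technique: CellTiter-Glo luminescence measuring cellular ATP; controls: vehicle and MePR control wells; measure: percent of median DMSO-control luminescence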
# [5] = MRP1 drug-resistance reversers in H69AR cells – cell-based, doxorubicin co-treatment, pilot screen (AID 601;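 active = viability loss from added drug above about 55%, and viability with drug at most 40%, in both replicates, limit read from the data, passing the limit was not always enough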); conditions: CellTiter-Glo, 72 h, at 10 µM
# [6] = yeast transport mutant growth inhibition pilot in 384-well plates, post-Golgi transport modulator project (AID 636; in the data active = inhibition above about 31%); conditions: absorbance 615 nm, about 18 h, stronger effect = higher value
# [7] = growth suppression of yeast trafficking mutant, preliminary HTS, modulators of trafficking downstream of Golgi apparatus project, 1536-format plate, OD 615 nm (AID 637; in the data active = inhibition above about 30%); conditions: yeast transport mutant growth, absorbance 615 nm, 18 h; stronger effect = higher value
# Sequence of Pantothenate synthetase (Mycobacterium tuberculosis (strain ATCC 25618 / H37Rv)) (P9WIL5 whole entry, looked up): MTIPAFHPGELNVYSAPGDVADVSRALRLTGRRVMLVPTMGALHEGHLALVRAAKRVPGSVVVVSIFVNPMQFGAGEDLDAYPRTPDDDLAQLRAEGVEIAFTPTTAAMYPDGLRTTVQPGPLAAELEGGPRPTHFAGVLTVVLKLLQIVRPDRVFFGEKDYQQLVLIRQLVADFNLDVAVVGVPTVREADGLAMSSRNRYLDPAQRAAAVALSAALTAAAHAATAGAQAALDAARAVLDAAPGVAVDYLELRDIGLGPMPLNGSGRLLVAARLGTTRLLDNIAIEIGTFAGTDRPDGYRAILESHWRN
compound,measurement,setting,value
Cc1occc1C(=O)Nc1ccccc1NC(=O)c1ccoc1C,inhibition,[1],3% (inactive)
O=c1c2ccccc2[se]n1-c1ccccc1,IC50,[2],0.485 µM [measured here: coupling enzymes counter-screen IC50]
same,viability,[3],67% (inactive)
same,viability,[4],42.1% (inactive)
same,differential viability (reversal),"[5]; H69AR cells + 2 uM doxorubicin, stronger effect = higher value",2.39% (inactive)
same,viability,"[5]; H69AR cells + 2 uM doxorubicin, measured here: viability with 2 uM doxorubicin, stronger effect = lower value",1.34%
same,viability,"[5]; H69AR cells, compound alone cytotoxicity",3.73%
same,inhibition,[6],0.65% (inactive)
same,inhibition,[7],-0.5% (inactive)
Cc1cccc(Nc2ccccc2C(=O)O)c1C,inhibition,[1],4% (inactive)
CCC(C)(C(=O)NC1CCCCC1)N(CC1CCCO1)C(=O)c1ccccn1 (centres undefined),inhibition,[1],0% (inactive)
COc1ccc(OC)c(-c2cc(C(=O)Nc3cc(C)n(Cc4ccc(Cl)cc4)n3)no2)c1,IC50,[2],> 100 µM
same,outcome,[1],inactive
Cc1ccc(Cn2ccc(NC(=O)c3noc4c3CCCCC4)n2)cc1,IC50,[2],> 100 µM
same,outcome,[1],inactive
Cc1ccc(Cn2ccc(NC(=O)c3cc(-c4ccco4)on3)n2)cc1,IC50,[2],> 100 µM
same,outcome,[1],inactive
Cc1cc(C(=O)Nc2cc(C)n(Cc3ccc(Cl)cc3)n2)no1,IC50,[2],> 100 µM
same,inhibition,[1],3% (inactive)
Cc1cc(NC(=O)c2noc3c2CCCC3)nn1Cc1ccc(Cl)cc1,IC50,[2],> 100 µM
same,outcome,[1],inactive
COc1ccc(-c2cc(C(=O)Nc3cc(C)n(Cc4ccc(Cl)cc4)n3)no2)cc1OC,IC50,[2],> 100 µM
same,outcome,[1],inactive
COc1ccc2c(c1)CCc1c(C(=O)Nc3cc(C)n(Cc4ccc(Cl)cc4)n3)noc1-2,IC50,[2],> 100 µM
same,outcome,[1],inactive
OCCn1c(-c2ccc3c(c2)OCO3)csc1=Nc1ccccc1,inhibition,[1],1% (inactive)
Cc1cc(NC(=O)c2cc(-c3ccco3)on2)nn1Cc1ccc(Cl)cc1,IC50,[2],> 100 µM
same,outcome,[1],inactive
COc1ccccc1-c1cc(C(=O)Nc2cc(C)n(Cc3ccc(Cl)cc3)n2)no1,IC50,[2],> 100 µM
same,outcome,[1],inactive
COc1cccc(C2CC(c3ccc(C)cc3)Nc3nc(N)nn32)c1 (centres undefined),inhibition,[1],0% (inactive)
COc1ccc2c(c1)CCc1c(C(=O)Nc3ccn(Cc4ccc(C)cc4)n3)noc1-2,IC50,[2],> 100 µM
same,outcome,[1],inactive
Cc1ccccc1Cn1cc(NC(=O)c2noc3c2CC(C(C)(C)C)CC3)cn1 (centres undefined),IC50,[2],> 100 µM
same,outcome,[1],active
CCOc1ccccc1OCC(=O)NCc1ccco1,inhibition,[1],0% (inactive)
O=C(c1cc2cc(Cl)cc(Cl)c2oc1=O)N1CCOCC1,inhibition,[1],0% (inactive)
Cc1ccc(Cn2ccc(NC(=O)c3cc(-c4ccccc4)on3)n2)cc1,IC50,[2],> 100 µM
same,outcome,[1],inactive
CS(=O)(=O)N1CCN(CC2CC3C=CC2C3)CC1 (centres undefined),inhibition,[1],8% (inactive)
CSc1cccc(NC(=O)C2CCN(S(=O)(=O)c3ccc(F)cc3)CC2)c1,inhibition,[1],0% (inactive)
O=C(O)C1CC(=O)N(c2ccc(OCc3c(F)cccc3Cl)cc2)C1 (centres undefined),inhibition,[1],2% (inactive)
CCOC(=O)CSc1nnc(CNC(=O)c2ccc(OC)c(OC)c2)n1C,inhibition,[1],0% (inactive)
CCc1cccc(NS(=O)(=O)c2c(C)n[nH]c2C)c1,inhibition,[1],0% (inactive)
Cc1cc(NC(=O)c2cc(-c3cccs3)on2)nn1Cc1ccc(Cl)cc1,IC50,[2],> 100 µM
same,outcome,[1],inactive
COc1ccc(N2CCN(C(c3cccs3)C(C)NC(=O)c3ccco3)CC2)cc1 (centres undefined),inhibition,[1],0% (inactive)
O=C(NCc1cccs1)C1CCN(S(=O)(=O)c2cccs2)CC1,inhibition,[1],0% (inactive)
Cc1ccccc1Cn1nc(C)c(NC(=O)c2noc3c2CC(C(C)(C)C)CC3)c1C (centres undefined),IC50,[2],> 100 µM
same,outcome,[1],inactive
COc1ccc2c(c1)Sc1ccccc1N2CCN(C)C,inhibition,[1],3% (inactive)
Cc1ccc(Cn2ccc(NC(=O)c3noc4c3CCCC4)n2)cc1,IC50,[2],> 100 µM
same,inhibition,[1],0% (inactive)
Cc1ccc(Cn2ccc(NC(=O)c3cc(-c4cccs4)on3)n2)cc1,IC50,[2],> 100 µM
same,inhibition,[1],3% (inactive)
CC(=O)Nc1ccccc1OCc1nnc(-c2cccs2)o1,inhibition,[1],0% (inactive)
Cc1cc(NC(=O)c2noc3c2CCCCC3)nn1Cc1ccc(Cl)cc1,IC50,[2],> 100 µM
same,outcome,[1],inactive
Cc1ccc(Cn2ccc(NC(=O)c3cc(-c4ccc(F)cc4)on3)n2)cc1,IC50,[2],> 100 µM
same,outcome,[1],inactive
O=C(CSc1nnc(Cc2cccs2)n1Cc1ccco1)Nc1cccc(Cl)c1,inhibition,[1],0% (inactive)
Cc1ccc(Cn2ccc(NC(=O)c3cc(-c4cccc(Cl)c4)on3)n2)cc1,IC50,[2],> 100 µM
same,outcome,[1],inactive
CCOC(=O)NC(=O)CSc1nnnn1-c1ccc(Cl)cc1,inhibition,[1],0% (inactive)
COc1cccc(-c2cc(C(=O)Nc3cc(C)n(Cc4ccc(Cl)cc4)n3)no2)c1,IC50,[2],> 100 µM
same,inhibition,[1],0% (inactive)
NC(=O)N1c2ccccc2C=Cc2ccccc21,inhibition,[1],0% (inactive)
Cc1nc(-c2coc3cc(OCC(=O)O)ccc3c2=O)cs1,inhibition,[1],0% (inactive)
CC1=C(C(N)=O)C(c2ccncc2)n2nc(-c3ccccc3Cl)nc2N1 (centres undefined),inhibition,[1],0% (inactive)

# — PubChem BioAssay
